Results taken from ChEMBL document CHEMBL1155110, “Ribose-modified purine nucleosides as ribonucleotide reductase inhibitors. Synthesis, antitumor activity, and molecular modeling of N6-substituted 3'-C-methyladenosine derivatives” (J Med Chem, 2008).

How the values were obtained:
[1] = tested on: HT-29; assay: Antitumor activity against human HT29 cells after 48 hrs by MTS assay; assay type: functional; details: HT-29, 48 h
How it was run: (§1)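 Cells grown in RPMI 1640 (K562) or MEM with Earle's salts (HT-29, CaCo-2, MCF-7) plus 10% FBS, 37 °C, 5% CO2; adherent lines trypsinized to single-cell suspension. Log-phase cells plated at about 5000 cells/mL, acclimatized 24 h, then exposed to serial dilutions in triplicate, up to 250 µM, for 48 h. MTS/PMS added 3 h; absorbance 490 nm; GI50 from growth inhibition.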

[2] = tested on: HL-60; assay: Decrease in intracellular dATP pool in human HL60 cells at 5 uM after 24 hrs relative to control; assay type: functional; parameters: scale not given: the % may be the effect or the level left
How it was run: (§2)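 HL-60 cells in log phase (0.5 × 10^6 per ml) incubated 24 h with drug at 2.5, 5 or 10 µM. dNTPs extracted from 5 × 10^7 cells by trichloroacetic acid lysis, Freon/tri-n-octylamine neutralization, periodate oxidation with methylamine (37 °C, 30 min). Quantified by SAX HPLC in ammonium phosphate pH 3.4 with 2% acetonitrile, UV 280/260 nm; expressed versus untreated control.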

[3] = tested on: HL-60; assay: Decrease in intracellular dATP pool in human HL60 cells at 10 uM after 24 hrs relative to control; assay type: functional; parameters: scale not given: the % may be the effect or the level left; how it was run: as §2
[4] = tested on: MCF7; assay: Antitumor activity against human MCF7 cells after 48 hrs by MTS assay; assay type: functional; details: MCF7, 48 h; how it was run: as §1
[5] = tested on: HL-60; assay: Decrease in intracellular dATP pool in human HL60 cells at 2.5 uM after 24 hrs relative to control; assay type: functional; parameters: scale not given: the % may be the effect or the level left; how it was run: as §2
[6] = tested on: Caco-2; assay: Antitumor activity against human CaCo2 cells after 48 hrs by MTS assay; assay type: functional; details: Caco-2, 48 h; how it was run: as §1
[7] = tested on: K562; assay: Antitumor activity against human K562 cells after 48 hrs by MTS assay; assay type: functional; details: K562, 48 h; how it was run: as §1
[8] = tested on: K562; assay: Growth inhibition of 1 uM 1,4-dihydro-2-methyl-6-phenyl-4-(phenylethyl)-3,5-pyridine-dicarboxylic acid 3-ethyl-5-[(3-nitrophenyl) methyl] ester pretreated human K562 cells after 48 hrs by MTS assay; assay type: functional
[9] = molecular target: T1, Adenosine receptor A3 (Homo sapiens, UniProt P0DMS8); assay: Inhibition of human adenosine A3 receptor
T1 sequence (P0DMS8 whole entry): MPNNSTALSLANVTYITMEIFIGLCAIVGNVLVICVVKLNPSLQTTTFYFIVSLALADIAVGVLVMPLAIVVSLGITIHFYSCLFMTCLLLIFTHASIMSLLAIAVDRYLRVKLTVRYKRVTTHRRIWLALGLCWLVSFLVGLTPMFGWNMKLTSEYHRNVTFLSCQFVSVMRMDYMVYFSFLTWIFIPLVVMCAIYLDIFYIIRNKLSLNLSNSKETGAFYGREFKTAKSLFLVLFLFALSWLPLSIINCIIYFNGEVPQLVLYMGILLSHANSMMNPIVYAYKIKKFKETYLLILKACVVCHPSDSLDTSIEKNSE

[10] = tested on: K562; assay: Growth inhibition of 1 uM 1,4-dihydro-2-methyl-6-phenyl-4-(phenylethyl)-3,5-pyridine-dicarboxylic acid 3-ethyl-5-[(3-nitrophenyl) methyl] ester pretreated human K562 cells after 72 hrs by MTS assay; assay type: functional
[11] = tested on: K562; assay: Growth inhibition of 0.1 uM 1,4-dihydro-2-methyl-6-phenyl-4-(phenylethyl)-3,5-pyridine-dicarboxylic acid 3-ethyl-5-[(3-nitrophenyl) methyl] ester pretreated human K562 cells after 72 hrs by MTS assay; assay type: functional
[12] = tested on: K562; assay: Growth inhibition of 0.1 uM 1,4-dihydro-2-methyl-6-phenyl-4-(phenylethyl)-3,5-pyridine-dicarboxylic acid 3-ethyl-5-[(3-nitrophenyl) methyl] ester pretreated human K562 cells after 48 hrs by MTS assay; assay type: functional
[13] = tested on: HL-60; assay: Decrease in intracellular dCTP pool in human HL60 cells at 40 nM relative to control; assay type: functional; parameters: scale not given: the % may be the effect or the level left
[14] = tested on: HL-60; assay: Decrease in intracellular dATP pool in human HL60 cells at 40 nM relative to control; parameters: scale not given: the % may be the effect or the level left

| Compound | GI50 [1] [µM] | GI50 [4] [µM] | GI50 [6] [µM] | GI50 [7] [µM] | other results |
| --- | --- | --- | --- | --- | --- |
| C[C@@]1(O)[C@@H](CO)O[C@@H](n2cnc3c(N[C@@H]4C[C@@H]5CC[C@@H]4C5)ncnc32)[C@@H]1O (racemic) | 65.8 | 56 | 56 | 32.5 | Activity [2]: 28%; Activity [3]: 10%; Activity [5]: 65% |
| C[C@@]1(O)[C@@H](CO)O[C@@H](n2cnc3c(Nc4cc[nH]n4)ncnc32)[C@@H]1O | > 250 | > 250 | > 250 | > 250 |  |
| OC[C@H]1O[C@@H](n2cnc3c(NCc4ccccc4)ncnc32)[C@H](O)[C@@H]1O [N6-BENZYLADENOSINE] | 22.3 | 61 | 7.4 | 4.6 | GI50 [8]: 4.17 µM; Ki [9]: 0.0413 µM; GI50 [10]: 2.92 µM; GI50 [11]: 2.92 µM; GI50 [12]: 3.91 µM |
| OC[C@H]1O[C@@H](n2cnc3c(NCc4cccs4)ncnc32)[C@H](O)[C@@H]1O | 53.4 | 51.5 | 3.3 | 3.1 | Ki [9]: 0.06 µM |
| Nc1ccn([C@@H]2O[C@H](CO)[C@@H](O)C2(F)F)c(=O)n1 [GEMCITABINE] | 0.03 | 0.01 | 0.18 | 0.32 | Activity [13]: 6.1%; Activity [14]: 13.9% |
| C[C@@]1(O)[C@@H](CO)O[C@@H](n2cnc3c(NC4CCCC4)ncnc32)[C@@H]1O | > 250 | > 250 | > 250 | 145 |  |
| C[C@@]1(O)[C@@H](CO)O[C@@H](n2cnc3c(NC4CCCCCC4)ncnc32)[C@@H]1O | 106 | 200 | > 250 | 83 |  |
| OC[C@H]1O[C@@H](n2cnc3c(NC4CCCC4)ncnc32)[C@H](O)[C@@H]1O [N6-CYCLOPENTYLADENOSINE] | > 250 | > 250 | > 250 | > 250 |  |
| C[C@@]1(O)[C@@H](CO)O[C@@H](n2cnc3c(NC4CC4)ncnc32)[C@@H]1O | > 250 | > 250 | > 250 | 73 |  |
| C[C@@]1(O)[C@@H](CO)O[C@@H](n2cnc3c(Nc4ccccc4)ncnc32)[C@@H]1O | 137 | 207 | 246 | 98 |  |
| C[C@@]1(O)[C@@H](CO)O[C@@H](n2cnc3c(NCc4ccco4)ncnc32)[C@@H]1O | > 250 | > 250 | > 250 | > 250 |  |
| C[C@@]1(O)[C@@H](CO)O[C@@H](n2cnc3c(N)ncnc32)[C@@H]1O | 26.1 | 22.4 | 23.2 | 9.4 |  |
| C[C@@]1(O)[C@@H](CO)O[C@@H](n2cnc3c(NC4CCCCC4)ncnc32)[C@@H]1O | > 250 | > 250 | 223 | 50 |  |
| OC[C@H]1O[C@@H](n2cnc3c(NC4CCCC4)nc(Cl)nc32)[C@H](O)[C@@H]1O | > 250 | > 250 | > 250 | > 250 |  |
| OC[C@H]1O[C@@H](n2cnc3c(N[C@@H]4C[C@@H]5CC[C@@H]4C5)ncnc32)[C@H](O)[C@@H]1O (racemic) | > 250 | > 250 | > 250 | 116 |  |
| OC[C@H]1O[C@@H](n2cnc3c(NCc4ccco4)ncnc32)[C@H](O)[C@@H]1O [KINETIN RIBOSIDE] | 60.2 | 45.6 | 45.6 | 3.3 | Ki [9]: 0.022 µM |
| C[C@@]1(O)[C@H](O)[C@@H](CO)O[C@H]1n1cnc2c(N)ncnc21 | > 100 | > 100 | > 100 | 16 |  |
| C[C@@]1(O)[C@@H](CO)O[C@@H](n2cnc3c(NC4CCCC4)nc(Cl)nc32)[C@@H]1O | > 250 | > 250 | > 250 | > 250 |  |
| OC[C@H]1O[C@@H](n2cnc3c(Nc4ccccc4)ncnc32)[C@H](O)[C@@H]1O [N6-PHENYLADENOSINE] | > 250 | > 250 | > 250 | > 250 |  |
| C[C@@]1(O)[C@@H](CO)O[C@@H](n2cnc3c(NCc4cccs4)ncnc32)[C@@H]1O | > 250 | > 250 | > 250 | > 250 |  |
| C[C@@]1(O)[C@@H](CO)O[C@@H](n2cnc3c(NCc4ccccc4)ncnc32)[C@@H]1O | > 250 | > 250 | > 250 | > 250 |  |
| OC[C@H]1O[C@@H](n2cnc3c(NC4CCCCC4)ncnc32)[C@H](O)[C@@H]1O | > 250 | > 250 | > 250 | > 250 |  |
| C[C@@]1(O)[C@@H](CO)O[C@@H](n2cnc3c(NC4CCC4)ncnc32)[C@@H]1O | > 250 | > 250 | > 250 | 246 |  |
